Activity, Km and Vmax data for four compounds are collected here from ChEMBL document CHEMBL2146367, “Novel fluorescent ceramide derivatives for probing ceramidase substrate specificity” (Bioorg Med Chem, 2012).

For test [1], the target named is T1, Acid ceramidase (Homo sapiens) (UniProt Q13510).
T1 sequence (whole entry): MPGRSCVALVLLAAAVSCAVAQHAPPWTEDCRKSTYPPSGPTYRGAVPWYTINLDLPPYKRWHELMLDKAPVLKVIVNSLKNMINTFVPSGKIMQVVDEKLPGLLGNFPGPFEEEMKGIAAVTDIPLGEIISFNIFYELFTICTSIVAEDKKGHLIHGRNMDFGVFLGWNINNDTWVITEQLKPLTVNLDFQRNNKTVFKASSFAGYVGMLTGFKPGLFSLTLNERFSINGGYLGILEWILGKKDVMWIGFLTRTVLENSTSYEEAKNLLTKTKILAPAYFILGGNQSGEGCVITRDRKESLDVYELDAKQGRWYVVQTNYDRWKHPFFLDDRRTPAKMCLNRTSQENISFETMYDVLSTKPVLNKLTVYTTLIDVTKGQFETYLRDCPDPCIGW
As to the kind of experiment: Activity of human recombinant acid ceramidase expressed in baculovirus infected Sf9 cells assessed as hydrolysis at 160 uM after 150 mins by TLC-based fluorescence imaging in presence of B-13. The method in brief:
(§1)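 Inhibition runs used 30 µg/mL aCDase with inhibitor at 50 µM, in pH 4.5 sodium acetate buffer with 200 mM NaCl and 0.1% Triton X-100. Substrate set per compound at 80, 55 or 160 µM; DMSO <5%. Incubated 150 min at 37 °C, then extracted and run on TLC with fluorescence imaging. Activity expressed relative to an inhibitor-free control; mean ± SD of three experiments, with significance by p value.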

In test [2] the target is T1, Acid ceramidase (Homo sapiens). As to the kind of experiment: Activity of human recombinant acid ceramidase expressed in baculovirus infected Sf9 cells assessed as hydrolysis at 160 uM after 150 mins by TLC-based fluorescence imaging in presence of DP-24a. The essentials: as §1
Test [3] deals with Neutral ceramidase (Homo sapiens) (UniProt Q9NR71). In words: Activity of human recombinant neutral ceramidase assessed as hydrolysis at 20 uM after 60 mins by TLC-based fluorescence imaging. Set-up: scale not given: the % may be the effect or the level left. The essentials:
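Recombinant human nCDase at 20 ng/mL final, with substrate at 20 µM final, in 200 mM sodium acetate pH 7.0, 200 mM NaCl, 0.1% Triton X-100. Incubated 60 min at 37 °C. Stopped with chloroform/methanol 2:1 and centrifuged 2 min at 10,000 rpm; organic layer run on TLC. Percent hydrolysis from imaged fluorescence of product versus substrate; mean ± SD, n=3.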

For test [4], the target named is T1, Acid ceramidase (Homo sapiens). As to the kind of experiment: Activity of human recombinant acid ceramidase expressed in baculovirus infected Sf9 cells assessed as hydrolysis at 20 uM after 150 mins by TLC-based fluorescence imaging. Also noted: scale not given: the % may be the effect or the level left. The essentials:
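Micellar assay with insect-cell-expressed human aCDase in 200 mM sodium acetate pH 4.5, 200 mM NaCl, 0.1% Triton X-100. Substrate at 20 µM final, 150 min at 37 °C. Quenched with chloroform/methanol 2:1, organic layer separated on silica TLC. Spots imaged at ex 550/em 600 nm (Nile Red) or ex 430/em 550 nm (NBD). Percent cleavage taken from cleaved/(cleaved+uncleaved) fluorescence; mean ± SD, n=3.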

For test [5] the target is unchanged. As to the kind of experiment: Activity of human recombinant acid ceramidase expressed in baculovirus infected Sf9 cells assessed as hydrolysis at 55 uM after 150 mins by TLC-based fluorescence imaging in presence of DP-24a. The method in brief:
as §1

The target is the same in test [6]. In words: Activity of human recombinant acid ceramidase expressed in baculovirus infected Sf9 cells assessed as hydrolysis at 55 uM after 150 mins by TLC-based fluorescence imaging in presence of B-13. The method in brief: as §1
For test [7] the target is unchanged. As to the kind of experiment: Activity of human recombinant acid ceramidase expressed in baculovirus infected Sf9 cells assessed as hydrolysis at 80 uM after 150 mins by TLC-based fluorescence imaging in presence of DP-24a. The method in brief:
as §1

Test [8] has the same target. As to the kind of experiment: Activity of human recombinant acid ceramidase expressed in baculovirus infected Sf9 cells assessed as hydrolysis at 80 uM after 150 mins by TLC-based fluorescence imaging in presence of B-13. The method in brief:
as §1

The subject of another test is Tachypleus tridentatus. In words: Activity of japanese horseshoe crab acid ceramidase after 30 mins by TLC-based fluorescence imaging.

Structures are written as SMILES. The source made the active and inactive calls. The calls are words filed in the database; no cut-off is given here.

Sequence of Neutral ceramidase (Homo sapiens) (Q9NR71 whole entry): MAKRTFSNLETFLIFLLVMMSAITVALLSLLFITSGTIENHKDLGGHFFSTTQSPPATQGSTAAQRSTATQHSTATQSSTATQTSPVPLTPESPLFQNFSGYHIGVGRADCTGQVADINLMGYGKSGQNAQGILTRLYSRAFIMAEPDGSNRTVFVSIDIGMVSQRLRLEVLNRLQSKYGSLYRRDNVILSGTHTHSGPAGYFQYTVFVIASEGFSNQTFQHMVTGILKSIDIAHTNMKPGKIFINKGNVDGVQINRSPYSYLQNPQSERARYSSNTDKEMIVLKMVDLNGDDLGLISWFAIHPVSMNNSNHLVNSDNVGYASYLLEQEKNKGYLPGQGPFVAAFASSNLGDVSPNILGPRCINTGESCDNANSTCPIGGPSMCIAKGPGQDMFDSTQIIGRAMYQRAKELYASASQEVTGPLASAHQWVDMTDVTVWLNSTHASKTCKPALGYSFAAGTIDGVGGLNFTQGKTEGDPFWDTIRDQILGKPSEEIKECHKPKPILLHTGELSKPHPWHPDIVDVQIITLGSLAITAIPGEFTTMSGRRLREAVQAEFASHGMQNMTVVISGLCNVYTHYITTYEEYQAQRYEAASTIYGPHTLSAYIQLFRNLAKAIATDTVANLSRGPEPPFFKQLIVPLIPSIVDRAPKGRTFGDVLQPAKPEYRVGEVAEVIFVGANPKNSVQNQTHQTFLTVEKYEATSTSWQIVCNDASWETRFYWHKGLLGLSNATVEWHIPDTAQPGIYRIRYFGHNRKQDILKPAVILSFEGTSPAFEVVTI

In the case of `CCCCCCCCCCCCCCCC(=O)N[C@@H](CO)[C@H](O)/C=C/CCCCCCCCCNc1ccc([N+](=O)[O-])c2nonc12`, the outcome in [1] and in test [2] was inactive. Moreover, the results for the Activity in test [3] and in [4] were 6.2% and 5.6%, respectively.

Turning to `CCCCCCCCCCCCCCCC(=O)N[C@@H](CO)[C@H](O)/C=C/CCCCCCCCCOc1ccc2c(=O)cc3oc4cc(N(CC)CC)ccc4nc-3c2c1`, the outcome in [5] and in test [6] was inactive. In addition, the Activity in [3] worked out at 3.9%; in test [4] it was 6.3%.

What is called Km is the substrate concentration at which the rate is half of its maximum. As a reminder, the Vmax is the top rate of the reaction or transport when substrate is in excess. For the compound `CCCCCCCCCCCCC/C=C/[C@@H](O)[C@H](CO)NC(=O)CCCCCCCCCCCNc1ccc([N+](=O)[O-])c2nonc12`, the result in test [7] and in [8] was inactive. In addition, the Activity in test [3] and in [4] was 9.9% each time. Besides, the Km in the test with Tachypleus tridentatus stood at 59 µM. Besides, the Vmax with Tachypleus tridentatus was determined as 0.8 pmol/min.

With `CCCCCCCCCCCCC/C=C/[C@@H](O)[C@H](CO)NC(=O)CCCCCCCCCCCOc1ccc2c(=O)cc3oc4cc(N(CC)CC)ccc4nc-3c2c1`, the result in [7] and in test [8] was inactive. The values for the Activity in [3] and in [4] were 3.3% and 6.1%, respectively.
